Usually logD stands for lipophilicity at a set pH, counting ionised and neutral species. One may read the Papp B→A as the apparent permeability from the basolateral to the apical side of a cell layer. The Papp A→B is how fast a substance crosses the layer from the apical side. One may read the efflux ratio as the permeability from basolateral to apical divided by that in the opposite direction, in the common usage. A word on the Papp: it is a coefficient for how fast a substance crosses the barrier. One may read the bioavailability as the share of a dose that reaches the circulation, judged against a reference dose that is usually intravenous. High values mean much systemic uptake, low ones little systemic uptake.

Where a SMILES comes first, the peptide text is derived from it. Some results are limits rather than exact numbers.

The values that follow come from ChEMBL document CHEMBL3526071, “Predicting phenolic acid absorption in Caco-2 cells: a theoretical permeability model and mechanistic study” (Drug Metab Dispos, 2012).

Data set [1] is described as follows: 1-Octanol-water distribution coefficient, log D of the compound at pH 7.4. It counts as physicochemical.
Data set [2] in a line: 1-Octanol-water distribution coefficient, log D of the compound at pH 7.4 by shake flask method. Format: physicochemical.
Data set [3] in a line: Apparent permeability from basolateral to apical side in human Caco2 cells at 500 uM at pH 7.4 after 1 hr by HPLC-DAD analysis. It counts as ADME, cell-based. The settings on record: Caco-2, pH 7.4. The essentials: (§1)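 Differentiated Caco-2 monolayers after 21+ days on Transwells, equilibrated 15 min in HBSS with 1.8 mM CaCl2, pH 7.4. 500 μM compound (from DMSO stock) in the donor, apical or basal. Both sides pH 7.4. 1 h at 37°C, 5% CO2. Receiver measured by HPLC-DAD with recovery correction. Papp calculated from receiver amount over time versus initial donor amount. Mean ± S.D., n = 3.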

Data set [4] is described as follows: Apparent permeability from apical to basolateral side in human Caco2 cells at 500 uM at pH 7.4 after 1 hr by HPLC-DAD analysis. Particulars: Caco-2, pH 7.4. Format: ADME, cell-based. The essentials: as §1
(In general: Caco-2 cells form a polarised layer with tight junctions and transporters.)

Data set [5] can be described thus: Efflux ratio of apparent permeability from basolateral to apical side over apical to basolateral side in human Caco2 cells at 500 uM after 1 hr by HPLC-DAD analysis. It counts as ADME, cell-based. Particulars: Caco-2.
The nature of data set [6]: Apparent permeability across human Caco2 cells with high TEER resistance at 500 uM after 1 hr by HPLC-DAD analysis. Format: ADME, cell-based. The settings on record: Caco-2. Summed up: (§2)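 Caco-2 (passages 30–50) seeded at 6 × 10^4 cells/cm2 on 0.4-μm polycarbonate Transwell inserts and grown 21 days. Monolayer resistance varied by 15-min preincubation in HBSS pH 7.4 with 18 μM or 3.6 mM CaCl2. 500 μM compound added apically in HBSS at the same CaCl2. 1 h, 37°C, no stirring. TEER measured before and after, corrected for cell-free insert. Receiver quantified by HPLC-DAD. n = 3.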

Data set [7] is described as follows: Apparent permeability across human Caco2 cells with low TEER resistance at 500 uM after 1 hr by HPLC-DAD analysis. It counts as ADME, cell-based. The settings on record: Caco-2. The essentials:
as §2

A short description of data set [8]: Oral bioavailability in human. Format: ADME, organism-based. Particulars: in vivo.
The mark [9] stands for this setting: 1-octanol/water, read-out: logD.

Regarding `COC(=O)c1ccccc1-c1c2ccc(=N)cc-2oc2cc(N)ccc12` [RHODAMINE123], the logD in data set [1] (setting [9]) stood at 0.53. On to `COc1ccc(/C=C/C(=O)O)cc1OC`, for which, in data set [2], the logD is -1.01. Also, the Papp B→A at 1 h, 500 µM in data set [3] worked out at 21.7 ×10⁻⁶ cm/s. For the same compound, in data set [4], the Papp A→B at 1 h, 500 µM turned out to be 19.9 ×10⁻⁶ cm/s. For the same compound, the efflux ratio at 1 h, 500 µM in data set [5] worked out at 1.1. On to `OC[C@H]1OC(O)[C@H](O)[C@@H](O)[C@@H]1O` (some centres undefined) [DEXTROSE], for which the logD in data set [1] (setting [9]) was -2.83. For the compound `NCC(=O)N1CCC[C@H]1C(=O)O` [GLYCYL PROLINE] (H-Gly-Pro-OH), the logD in data set [1] (setting [9]) was -3.32. Take `O=C(/C=C/c1ccc(O)c(O)c1)O[C@@H]1C[C@](O)(C(=O)O)C[C@@H](OC(=O)/C=C/c2ccc(O)c(O)c2)[C@H]1O`: the Papp at 1 h, 500 µM amounted to 0.05 ×10⁻⁶ cm/s in data set [6] and 0.68 ×10⁻⁶ cm/s in data set [7]. Moreover, the logD in data set [2] was -1.04. For the same compound, in data set [3], the basolateral-to-apical permeability (Papp B→A) at 1 h, 500 µM was 0.72 ×10⁻⁶ cm/s. The Papp A→B at 1 h, 500 µM in data set [4] amounted to 0.14 ×10⁻⁶ cm/s. In data set [5], the efflux ratio at 1 h, 500 µM was 5.4. Regarding `O=C(O)/C=C/c1ccc(O)c(O)c1` [CAFFEIC ACID], the Papp B→A at 1 h, 500 µM in data set [3] is 1.7 ×10⁻⁶ cm/s. Moreover, the Papp A→B at 1 h, 500 µM in data set [4] is 1.4 ×10⁻⁶ cm/s. Regarding `O=C(/C=C/c1ccc(O)c(O)c1)O[C@@H]1C[C@](O)(C(=O)O)C[C@@H](O)[C@H]1O` [CHLOROGENIC ACID], the values for the Papp at 1 h, 500 µM in data set [6] and in data set [7] were 0.25 ×10⁻⁶ cm/s and 0.77 ×10⁻⁶ cm/s, respectively. Also, the logD in data set [2] is -3.05. The Papp B→A at 1 h, 500 µM in data set [3] was determined as 0.33 ×10⁻⁶ cm/s. Besides, the Papp A→B at 1 h, 500 µM in data set [4] was determined as 0.38 ×10⁻⁶ cm/s. As for `COc1cc(/C=C/C(=O)O[C@@H]2C[C@](O)(C(=O)O)C[C@@H](O)[C@H]2O)ccc1O`, the Papp at 1 h, 500 µM in data set [6] stood at 0.31 ×10⁻⁶ cm/s; in data set [7], 1.7 ×10⁻⁶ cm/s. Besides, the logD in data set [2] was -2.79. The Papp B→A at 1 h, 500 µM in data set [3] was determined as 0.28 ×10⁻⁶ cm/s. Further, in data set [4], the Papp A→B at 1 h, 500 µM is 0.25 ×10⁻⁶ cm/s. Moreover, in data set [5], the efflux ratio at 1 h, 500 µM was 1.1. In the case of `COC1=CC(=O)C[C@@H](C)[C@]12Oc1c(Cl)c(OC)cc(OC)c1C2=O` [GRISEOFULVIN], the logD in data set [1] (setting [9]) was found to be 2.47. For `CN1C(C(=O)Nc2ccccn2)=C(O)c2ccccc2S1(=O)=O` [PIROXICAM], in data set [1] (setting [9]), the logD was found to be 0.

Turning to `CC(=O)Nc1ccc(OCC(O)CNC(C)C)cc1` (centres undefined) [PRACTOLOL], in data set [1] (setting [9]), the logD was -1.4. With `COCCc1ccc(OCC(O)CNC(C)C)cc1` (centres undefined) [METOPROLOL], in data set [2], the logD was -0.24. Compound `CCOC(=O)C1=C(C)NC(C)=C(C(=O)OC)C1c1cccc(Cl)c1Cl` (centres undefined) [FELODIPINE] yielded a logD in data set [1] (octanol/water) of 3.48. `COCC(=O)O[C@]1(CCN(C)CCCc2nc3ccccc3[nH]2)CCc2cc(F)ccc2[C@@H]1C(C)C` [MIBEFRADIL] registered a logD in data set [1] (octanol/water) of 3.66. `N[C@@H](Cc1ccc(O)c(O)c1)C(=O)O` [LEVODOPA] returned a logD in data set [1] (octanol/water) of -1.22. Regarding `Cc1c(N(C)C)c(=O)n(-c2ccccc2)n1C` [AMINOPYRINE], the bioavailability in data set [8] is 100%.

As to `Cc1ccnc2c1NC(=O)c1cccnc1N2C1CC1` [NEVIRAPINE], the logD in data set [1] (setting [9]) was 1.81. The compound further gave a bioavailability in data set [8] of over 90%. As to `CC(=O)CC(c1ccccc1)c1c(O)c2ccccc2oc1=O` (centres undefined) [WARFARIN], the logD in data set [1] (setting [9]) worked out at 0.9.

With `CC(C)n1c(/C=C/C(O)CC(O)CC(=O)O)c(-c2ccc(F)cc2)c2ccccc21` (centres undefined) [FLUVASTATIN], the logD in data set [1] (setting [9]) is 1.09. The same measure, in the same setting: as for `CNC[C@H](O)c1ccc(O)c(O)c1` [EPINEPHRINE], the figure is -2.59; as for `O=C1NC(=O)C(c2ccccc2)(c2ccccc2)N1` [PHENYTOIN], 2.5; as for `CC(C)(C)S(=O)(=O)C[C@@H](Cc1ccccc1)C(=O)N[C@@H](Cc1cnc[nH]1)C(=O)N[C@@H](CC1CCCCC1)[C@@H](O)[C@@H](O)C1CC1`, 2.75. Same read-out and setting: as for `CSc1ccc2ncn(/C=C/C(=O)O)c(=O)c2c1`, the figure is -1.05; as for `CN/C(=N/CCSCc1nc[nH]c1C)NC#N` [CIMETIDINE], -0.4. In data set [8], `CC(=O)Oc1ccccc1C(=O)O` [ASPIRIN] came in with a bioavailability of 100%.

On to `C=CCc1ccccc1OCC(O)CNC(C)C` (centres undefined) [ALPRENOLOL], for which the logD in data set [2] was 1.08. Turning to `CC(C)(C)NCC(O)COc1ccc(NC(=O)NC2CCCCC2)cc1` (centres undefined) [TALINOLOL], in data set [1] (setting [9]), the logD was 1.1. In addition, the bioavailability in data set [8] turned out to be 55%. Taken in the same sequence, the figures for `OC[C@@H](O)[C@@H](O)[C@H](O)[C@H](O)CO` [MANNITOL] were -3.1 and 16%.

On to `N=C(N)NCC1COc2ccccc2O1` (centres undefined) [GUANOXAN], for which the logD in data set [1] (setting [9]) is -0.83.

For the compound `COc1cc(/C=C/C(=O)O)ccc1O` [FERULATE], the values for the apparent permeability (Papp) at 1 h, 500 µM in data set [6] and in data set [7] were 10.8 ×10⁻⁶ cm/s and 11.2 ×10⁻⁶ cm/s, respectively. In data set [2], this compound registered a pH-dependent lipophilicity (logD) of -1.19. Also, the Papp B→A at 1 h, 500 µM in data set [3] stood at 10.2 ×10⁻⁶ cm/s. Further, the Papp A→B at 1 h, 500 µM in data set [4] is 10 ×10⁻⁶ cm/s. In addition, in data set [5], the efflux ratio at 1 h, 500 µM came out at 1. `O=C(O)c1ccccc1O` [SALICYLIC ACID]: the results for the logD in data set [2] and in data set [1] (setting [9]) were -2.34 and -1.44, respectively. Besides, the bioavailability in data set [8] was 100%.
